Source: ChEMBL document CHEMBL2062496, “Identification of a sirtuin 3 inhibitor that displays selectivity over sirtuin 1 and 2” (Eur J Med Chem, 2012)
Calls of active or inactive are those of the source. The rule behind the calls is not given here.

How the values were obtained:
786-0 = assay: Growth inhibition of human 786-0 cells assessed as cell growth at 10 uM after 48 hrs by MTT assay; values are per cent of control; conditions: 786-0, 48 h
KM12 = assay: Growth inhibition of human KM12 cells assessed as cell growth at 10 uM after 48 hrs by MTT assay; values are per cent of control; conditions: KM12, 48 h
DU-145 = assay: Growth inhibition of human DU145 cells assessed as cell growth at 10 uM after 48 hrs by MTT assay; values are per cent of control; conditions: DU-145, 48 h
HCT-15 = assay: Growth inhibition of human HCT15 cells assessed as cell growth at 10 uM after 48 hrs by MTT assay; values are per cent of control; conditions: HCT-15, 48 h
SF-539 = assay: Growth inhibition of human SF539 cells assessed as cell growth at 10 uM after 48 hrs by MTT assay; values are per cent of control; conditions: SF-539, 48 h
MOLT-4 = assay: Growth inhibition of human MOLT4 cells assessed as cell growth at 10 uM after 48 hrs by MTT assay; values are per cent of control; conditions: MOLT-4, 48 h
IGROV-1 = assay: Growth inhibition of human IGROV1 cells assessed as cell growth at 10 uM after 48 hrs by MTT assay; values are per cent of control; conditions: IGROV-1, 48 h
RXF 393 = assay: Growth inhibition of human RXF393 cells assessed as cell growth at 10 uM after 48 hrs by MTT assay; values are per cent of control; conditions: RXF 393, 48 h
MDA-MB-231 = assay: Growth inhibition of human MDA-MB-231 cells assessed as cell growth at 10 uM after 48 hrs by MTT assay; values are per cent of control; conditions: MDA-MB-231, 48 h
OVCAR-8 = assay: Growth inhibition of human OVCAR8 cells assessed as cell growth at 10 uM after 48 hrs by MTT assay; values are per cent of control; conditions: OVCAR-8, 48 h
[1] = molecular target: T1, NAD-dependent protein deacetylase sirtuin-2 (Homo sapiens) (UniProt Q8IXJ6); assay: Inhibition of human SIRT2 assessed as enzyme activity using Fluor-de-Lys as substrate at 100 uM by fluorometry
T1 sequence (whole entry): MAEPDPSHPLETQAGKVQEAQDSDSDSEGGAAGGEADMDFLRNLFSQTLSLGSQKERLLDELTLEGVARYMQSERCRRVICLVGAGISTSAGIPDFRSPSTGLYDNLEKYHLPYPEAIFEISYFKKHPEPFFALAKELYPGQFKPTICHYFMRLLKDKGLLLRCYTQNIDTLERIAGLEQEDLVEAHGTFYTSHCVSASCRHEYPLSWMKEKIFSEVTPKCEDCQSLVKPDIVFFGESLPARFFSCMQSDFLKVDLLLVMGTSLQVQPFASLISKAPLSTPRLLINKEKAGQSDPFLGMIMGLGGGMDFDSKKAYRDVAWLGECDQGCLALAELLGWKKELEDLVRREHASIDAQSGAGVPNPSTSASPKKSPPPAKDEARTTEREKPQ
Method in brief: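 Commercial Fluor-de-Lys kit, substrate human p53 379–382 peptide (Arg-His-Lys-Lys(Ac)). Human Sirt1 or Sirt2 was incubated with substrate, NAD+ and compound at 1 mM, also tested at 100 µM. Fluorescence scales with Lys382 deacetylation. Activity is expressed relative to control, mean ± S.E.M. of 3–4 replicates.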

MDA-MB-435 = assay: Growth inhibition of human MDA-MB-435 cells assessed as cell growth at 10 uM after 48 hrs by MTT assay; values are per cent of control; conditions: MDA-MB-435, 48 h
MDA-MB-468 = assay: Growth of human MDA-MB-468 cells assessed as cell growth at 10 uM after 48 hrs by MTT assay; conditions: MDA-MB-468, 48 h
HL-60(TB) = assay: Growth inhibition of human HL-60(TB) cells assessed as cell growth at 10 uM after 48 hrs by MTT assay; assay type: functional; conditions: HL-60, 48 h, read-out: GI
SW-620 = assay: Growth inhibition of human SW620 cells assessed as cell growth at 10 uM after 48 hrs by MTT assay; values are per cent of control; conditions: SW-620, 48 h
SF-268 = assay: Growth inhibition of human SF268 cells assessed as cell growth at 10 uM after 48 hrs by MTT assay; values are per cent of control; conditions: SF-268, 48 h
HT-29 = assay: Growth inhibition of human HT-29 cells assessed as cell growth at 10 uM after 48 hrs by MTT assay; values are per cent of control; conditions: HT-29, 48 h
BT-549 = assay: Growth inhibition of human BT549 cells assessed as cell growth at 10 uM after 48 hrs by MTT assay; values are per cent of control; conditions: BT-549, 48 h
UACC-257 = assay: Growth inhibition of human UACC257 cells assessed as cell growth at 10 uM after 48 hrs by MTT assay; values are per cent of control; conditions: UACC-257, 48 h
CAKI-1 = assay: Growth inhibition of human Caki1 cells assessed as cell growth at 10 uM after 48 hrs by MTT assay; values are per cent of control; conditions: CAKI-1, 48 h
OVCAR-3 = assay: Growth inhibition of human OVCAR3 cells assessed as cell growth at 10 uM after 48 hrs by MTT assay; values are per cent of control; conditions: OVCAR-3, 48 h
SK-OV-3 = assay: Growth inhibition of human SKOV3 cells assessed as cell growth at 10 uM after 48 hrs by MTT assay; values are per cent of control; conditions: SK-OV-3, 48 h
M14 = assay: Growth inhibition of human M14 cells assessed as cell growth at 10 uM after 48 hrs by MTT assay; values are per cent of control; conditions: M14, 48 h
NCI-H23 = assay: Growth inhibition of human NCI-H23 cells assessed as cell growth at 10 uM after 48 hrs by MTT assay; values are per cent of control; conditions: NCI-H23, 48 h

## c1cncc(-c2cnn[nH]2)c1
786-0
  growth, % of control at 10 µM: 104%
KM12
  growth, % of control at 10 µM: 116%
DU-145
  growth, % of control at 10 µM: 96.3%
HCT-15
  growth, % of control at 10 µM: 69.2%
SF-539
  growth, % of control at 10 µM: 106%
MOLT-4
  growth, % of control at 10 µM: 101%
IGROV-1
  growth, % of control at 10 µM: 113%
RXF 393
  growth, % of control at 10 µM: 98.6%
MDA-MB-231
  growth, % of control at 10 µM: 103%
OVCAR-8
  growth, % of control at 10 µM: 49.8%
[1]
  inhibition: inactive
MDA-MB-435
  growth, % of control at 10 µM: 56%
MDA-MB-468
  growth, % of control at 10 µM: 104%
HL-60(TB)
  inhibition of growth at 10 µM: 92.9%
SW-620
  growth, % of control at 10 µM: 106%
SF-268
  growth, % of control at 10 µM: 113%
HT-29
  growth, % of control at 10 µM: 39.9%
BT-549
  growth, % of control at 10 µM: 97.7%
UACC-257
  growth, % of control at 10 µM: 90.3%
CAKI-1
  growth, % of control at 10 µM: 95.1%
OVCAR-3
  growth, % of control at 10 µM: 89.5%
SK-OV-3
  growth, % of control at 10 µM: 48%
M14
  growth, % of control at 10 µM: 72.5%
NCI-H23
  growth, % of control at 10 µM: 89.6%
